{"data": "Results gathered from unrelated publications", "target": "Serine/threonine-protein kinase TAO1 (TAOK1, Homo sapiens, UniProt Q7L7X3)", "Residues used in one study (Q7L7X3 1-1001)": "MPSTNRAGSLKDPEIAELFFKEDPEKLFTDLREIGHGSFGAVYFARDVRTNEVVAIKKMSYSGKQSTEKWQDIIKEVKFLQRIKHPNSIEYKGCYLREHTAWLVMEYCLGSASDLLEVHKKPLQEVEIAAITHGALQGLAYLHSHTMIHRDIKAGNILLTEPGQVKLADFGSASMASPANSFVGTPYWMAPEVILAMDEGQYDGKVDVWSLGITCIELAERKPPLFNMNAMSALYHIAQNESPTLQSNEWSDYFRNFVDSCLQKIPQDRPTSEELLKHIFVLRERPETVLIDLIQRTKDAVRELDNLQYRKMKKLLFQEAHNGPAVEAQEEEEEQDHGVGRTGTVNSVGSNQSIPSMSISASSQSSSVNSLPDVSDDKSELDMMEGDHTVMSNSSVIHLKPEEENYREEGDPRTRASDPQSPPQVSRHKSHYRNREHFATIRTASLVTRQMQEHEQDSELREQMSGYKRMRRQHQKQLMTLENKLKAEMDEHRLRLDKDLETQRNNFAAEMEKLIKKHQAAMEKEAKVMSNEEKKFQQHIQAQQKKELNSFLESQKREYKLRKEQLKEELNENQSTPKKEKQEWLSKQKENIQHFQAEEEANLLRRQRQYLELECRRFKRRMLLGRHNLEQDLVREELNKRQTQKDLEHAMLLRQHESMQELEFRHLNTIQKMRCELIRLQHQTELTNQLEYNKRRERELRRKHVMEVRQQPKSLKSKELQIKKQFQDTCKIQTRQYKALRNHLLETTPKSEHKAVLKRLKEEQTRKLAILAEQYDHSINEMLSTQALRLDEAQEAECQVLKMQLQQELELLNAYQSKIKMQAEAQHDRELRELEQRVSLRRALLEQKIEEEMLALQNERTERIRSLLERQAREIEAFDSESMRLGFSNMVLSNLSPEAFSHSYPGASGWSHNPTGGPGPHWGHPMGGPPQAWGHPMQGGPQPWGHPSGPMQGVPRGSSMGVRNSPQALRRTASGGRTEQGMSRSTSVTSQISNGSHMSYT", "note": "Lines come from different studies, so protocols differ."}
{"Compound": "O=C(Nc1cnn(-c2csc(C(=O)NC3COC3)c2)c1)Nc1c(F)cccc1Cl", "assay": "enzyme activity, inhibitor", "conditions": "5 µM", "quantity": "remaining activity", "value": "90.6%"}
{"Compound": "Cc1cc(C)c(-n2ccn3nc(-c4cccnc4)cc23)cc1NC(=O)c1cc(C#N)cc(S(F)(F)(F)(F)F)c1", "assay": "cell-free assay, competition with immobilised ligand", "conditions": "0.1 µM", "quantity": "remaining binding", "value": "45.2%"}
{"Compound": "Cn1c(=O)n(-c2ccc(C(C)(C)C#N)cc2)c2c3cc(-c4cnc5ccccc5c4)ccc3ncc21", "assay": "enzyme activity, inhibitor", "conditions": "10 µM", "quantity": "remaining activity", "value": "81%"}
{"Compound": "COc1cc(Nc2cnc(C#N)c(O[C@H](C)CN(C)C)n2)ncc1-c1cnn(C)c1", "assay": "enzyme activity, inhibitor, radiometric", "conditions": "1 µM", "quantity": "remaining activity", "value": "87%"}
{"Compound": "COc1cc(/C=C/C(=O)CC(=O)/C=C/c2ccc(O)c(OC)c2)ccc1O", "assay": "enzyme activity, inhibitor", "conditions": "1 µM", "quantity": "activity vs control", "value": "84%"}
{"Compound": "O=C1NC(=O)c2cc(Nc3ccc(F)cc3)c(Nc3ccc(F)cc3)cc21", "assay": "cell-free assay", "conditions": "0.5 µM", "quantity": "remaining signal", "value": "90.3%"}
{"Compound": "Oc1cccc(-c2nc(N3CCOCC3)c3oc4ncccc4c3n2)c1", "assay": "enzyme activity, inhibitor", "conditions": "10 µM", "quantity": "remaining activity", "value": "84%"}
{"Compound": "COc1ccc2cc(OCC3(C(=O)O)CN(C(=O)c4ccc(F)cc4)C3)ccc2c1", "assay": "cell-free assay, competition with immobilised ligand", "conditions": "1 µM", "quantity": "remaining binding", "value": "100%"}
{"Compound": "CC(C)(O)[C@H]1CC[C@H](Nc2ccc3ncc(-c4cccc(C(F)(F)F)c4)n3n2)CC1", "assay": "enzyme activity, inhibitor", "conditions": "1 µM", "quantity": "remaining activity", "value": "82.6%"}
{"Compound": "Nc1nc(Nc2ccc(S(N)(=O)=O)cc2)sc1C(=O)c1ccccc1[N+](=O)[O-]", "assay": "enzyme activity, inhibitor", "conditions": "0.1 µM", "quantity": "inhibition", "value": "60 to 66%"}
{"Compound": "CCN(CC)CCNC(=O)c1c(C)[nH]c(/C=C2\\C(=O)Nc3ccc(F)cc32)c1C", "assay": "cell-free assay", "conditions": "0.5 µM", "quantity": "remaining signal", "value": "71.5%"}
{"Compound": "Cc1cc(NC(=O)c2cccc3cc(-c4cccc5[nH]nc(N)c45)ccc23)ccc1F", "assay": "enzyme activity, inhibitor", "conditions": "0.1 µM", "quantity": "activity vs control", "value": "103%"}
{"Compound": "O=C(Nc1cccnn1)N1CC(C/C=C/c2cncc(Oc3ccc(C(F)(F)F)cn3)n2)C1", "assay": "cell-free assay, competition with immobilised ligand", "conditions": "1 µM", "quantity": "remaining binding", "value": "91%"}
{"Compound": "N#CCCc1ccc2c(c1)-c1[nH]c3ccc([N+](=O)[O-])cc3c1CC(=O)N2", "assay": "cell-free assay", "conditions": "0.5 µM", "quantity": "remaining signal", "value": "73.1%"}
{"Compound": "CN(C)C(=O)Cn1cc(-c2nc(C3(c4ccc(-c5cnc(N)nc5)cc4)CC3)no2)cn1", "assay": "cell-free assay, competition with immobilised ligand", "conditions": "1 µM", "quantity": "remaining binding", "value": "86%"}
{"Compound": "Cc1ccc(NC(=O)c2ccc(C)c(C(F)(F)F)c2)cc1C#Cc1nn(C2CCC(O)CC2)c2ncnc(N)c12 (centres unmarked)", "assay": "cell-free assay", "conditions": "10 µM", "quantity": "remaining signal", "value": "18%"}
{"Compound": "C[C@H](c1ccnc(Nc2nc3ccc(-c4cc(N(C)C)ncn4)cc3[nH]2)c1)N1CCN(C(=O)CC(F)(F)F)CC1", "assay": "cell-free assay, competition with immobilised ligand", "conditions": "0.1 µM", "quantity": "remaining binding", "value": "100%"}
{"Compound": "FC(F)(F)Oc1cccc(-c2cnc3ccc(-c4ccncc4)nn23)c1", "assay": "enzyme activity, inhibitor, radiometric", "conditions": "1 µM", "quantity": "activity vs control", "value": "83%"}
{"Compound": "O=C(N1CCS(=O)(=O)CC1)N1C[C@H](c2ccc(OC(F)(F)F)cc2)C[C@H](c2nc(C3CC3)no2)C1", "assay": "cell-free assay, competition with immobilised ligand", "conditions": "1 µM", "quantity": "remaining binding", "value": "100%"}
{"Compound": "Nc1ncnc2occ(-c3ccc(NC(=O)Nc4cc(C(F)(F)F)ccc4F)cc3)c12", "assay": "cell-free assay, inhibitor", "conditions": "20 µM", "quantity": "remaining signal", "value": "0.3%"}
